# Results of several laboratories.
# Each line is one published result; the experiments were not run side by side.
# CYP2B6: Cytochrome P450 2B6 (CYP2B6, Homo sapiens, UniProt P20813)
# PTPN11: Tyrosine-protein phosphatase non-receptor type 11 (PTPN11, Homo sapiens, UniProt Q06124)
# BCHE: Cholinesterase (BCHE, Equus caballus, UniProt P81908)
# PTGS1: Prostaglandin G/H synthase 1 (PTGS1, Ovis aries, UniProt P05979)
# RPS6KA3: Ribosomal protein S6 kinase alpha-3 (RPS6KA3, Homo sapiens, UniProt P51812)
# SIRT3: NAD-dependent protein deacetylase sirtuin-3, mitochondrial (SIRT3, Homo sapiens, UniProt Q9NTG7)
# NTRK2: BDNF/NT-3 growth factors receptor (NTRK2, Homo sapiens, UniProt Q16620)
# DRD1: D(1A) dopamine receptor (DRD1, Homo sapiens, UniProt P21728)
Structure (SMILES),target,test,system,setting,IC50
Cc1cc2c(F)c(Oc3ncnn4cc(OC[C@@H](C)O)c(C)c34)ccc2[nH]1,CYP2B6,"enzyme activity, inhibitor, fluorescence",,15 min,5.95 µM
O=[N+]([O-])c1ccc(NC(=S)N2CCc3ccccc3C2)c(Cl)c1,"Urease (Canavalia ensiformis, UniProt P07374)","enzyme activity, inhibitor, absorbance",,,25.5 µM
O=C(O)/C=C/c1ccc(-c2ccc(F)cc2)c(Cl)c1,PTPN11,"enzyme activity, inhibitor, fluorescence",,,2.11 µM
O=S1(=O)CCN(c2nccc(NCc3ccccc3)n2)CC1,BCHE,"enzyme activity, inhibitor",,,> 100 µM
O=C(NCCc1ccc(OP(=O)(O)O)c(OP(=O)(O)O)c1)OCC1c2ccccc2-c2ccccc21,"Signal transducer and activator of transcription 5A, SH2 (Homo sapiens, UniProt P42229)","ligand displacement, FP",,,32.4 µM
COc1ccc(Nc2c(-c3ccc(S(C)(=O)=O)cc3)nc3cccc(C)n23)cc1,PTGS1,"enzyme activity, inhibitor, fluorescence",,,21.1 µM
O=C1Nc2ccccc2/C1=C1/Nc2ccccc2/C1=N\O,"Ribosomal protein S6 kinase alpha-3, N-terminal kinase domain (RPS6KA3, Homo sapiens, UniProt P51812)","enzyme activity, inhibitor, FP",,,1 µM
O=Cc1ccc2[nH]ncc2c1,RPS6KA3,"enzyme activity, inhibitor",,,~350 µM
Cc1cc(-c2ccc(NC(=O)[C@H](CCCCNC(=O)CCN3C(=O)CC(SCC(=O)N[C@H](Cc4ccccc4)C(=O)N[C@H]4CSSC[C@@H](C(=O)N[C@H](C(=O)O)[C@@H](C)O)NC(=O)[C@H]([C@@H](C)O)NC(=O)[C@H](CCCCN)NC(=O)[C@@H](Cc5c[nH]c6ccccc56)NC(=O)[C@H](Cc5ccc(O)cc5)NC4=O)C3=O)NC(=O)CN3CCN(CC(=O)O)CCN(CC(=O)O)CCN(CC(=O)O)CC3)c(C)c2)ccc1N=Nc1ccc2c(S(=O)(=O)O)cc(S(=O)(=O)O)c(N)c2c1O (some centres unmarked),"Somatostatin receptor type 2 (Rattus norvegicus, UniProt P30680)",ligand displacement,,,0.00916 µM
Cc1ccc(Nc2c(-c3ccc(S(C)(=O)=O)cc3)nc3cc(C)ccn23)cc1,PTGS1,"enzyme activity, inhibitor, fluorescence",,,33.9 µM
CC(=O)N1C[C@@H](CCN2CCC(c3c[nH]c4ccccc34)CC2)c2ccccc21,"Sodium-dependent serotonin transporter (SLC6A4, Homo sapiens, UniProt P31645)","ligand displacement, radioligand",,cell membranes,0.182 µM
CC[C@@H](C(=O)Nc1ccc(C(N)=O)c(F)c1)n1cc(OC)c(-c2cc(Cl)ccc2-n2cc(C(F)(F)F)nn2)cc1=O,"Coagulation factor VII (F7, Homo sapiens, UniProt P08709)","enzyme activity, inhibitor",,,1.9 µM
O=C(NO)c1ccc(CN(c2cnccn2)c2cnccn2)cc1,SIRT3,"enzyme activity, inhibitor, fluorescence",,,> 10 µM
CCCCCCCCCCCCNC(=S)NCCCC[C@H](NS(C)(=O)=O)C(=O)N[C@H](C)C(=O)N[C@@H](CCCNC(=N)N)C(=O)N1CCOCC1,SIRT3,"enzyme activity, inhibitor",,,55 µM
N[C@@H](Cc1ccccc1)C(=O)N[C@@H](Cc1ccccc1)C(=O)N[C@@H](CC(=O)O)C(=O)O,PTPN11,"enzyme activity, inhibitor, absorbance",,pH 7.4,114 µM
Cc1cnc(-c2ccc(-c3ccc(NC(=O)Nc4c(F)cc(F)cc4F)cc3F)c3c2C(=O)NC3)[nH]1,NTRK2,"enzyme activity, inhibitor",,,0.0065 µM
CC(NC(=O)c1ccccc1/N=C/c1c(O)ccc2ccccc12)c1ccccc1 (centres unmarked),SIRT3,"enzyme activity, inhibitor, HPLC",,,150 µM
Oc1cc2c(cc1OCC(F)F)CCN1Cc3c(c(Br)cc(O)c3OCC(F)F)C[C@@H]21,DRD1,"cAMP, antagonist, TR-FRET",,,0.23 µM
CC1Cc2ccccc2N1C(=O)NCCCCN(C)[C@@H]1Cc2cccc3[nH]c(=O)n(c23)C1 (mixture of isomers),DRD1,"ligand displacement, radioligand",,,> 10 µM
CC(C)(C)n1nc(-c2cnc3cc(OC4CC4)ccc3c2)c(C(N)=O)c1N,"Calcium/calmodulin-dependent protein kinase type 1D (CAMK1D, Homo sapiens, UniProt Q8IU85)",cell-free assay,,,> 10 µM
COCCN1CCN(c2nccc(NCc3ccccc3)n2)CC1,BCHE,"enzyme activity, inhibitor",,,> 100 µM
CCN(CC)CCCC[C@H](NC(=O)[C@H](CC(C)C)NC(=O)[C@H](C)NC(=O)[C@H](Cc1ccccc1)NC(=O)c1ccc(C(C)(C)C)cc1)C(=O)N[C@@H](CO)C(=O)OC,"Chromobox protein homolog 8 (Homo sapiens, UniProt Q9HC52)","ligand displacement, TR-FRET",,,0.56 µM
CC1=C[C@@]2(C[C@H](C)[C@H]3CC=C(C)C(=O)[C@@H]3O2)OC1=O,PTPN11,"enzyme activity, inhibitor",,,> 500 µM
FC(F)(F)c1ccc(CN2CCN(c3nccc(NCc4ccccc4)n3)CC2)cc1,BCHE,"enzyme activity, inhibitor",,,> 100 µM
COc1ccc(COc2c(OC)ccc3c2C[C@@H](C(=O)O)N(c2nc4ccc(C#N)cc4o2)C3)cn1,"Type-2 angiotensin II receptor (AGTR2, Homo sapiens, UniProt P50052)","cell-free assay, TR-FRET",,,0.046 µM
CNC(=O)c1cc(Oc2ccc(NC(=O)Nc3cc(C(C)(C)C)nn3-c3ccc4ncccc4c3)c(F)c2)ccn1,"Mitogen-activated protein kinase kinase kinase 20 (MAP3K20, Homo sapiens, UniProt Q9NYL2)","enzyme activity, inhibitor, mass spectrometry",,,0.012 µM
C[C@@H](N)COc1ccc(-c2cnc3ccc(N[C@H](C)c4cccc(F)c4)nn23)cc1,NTRK2,"enzyme activity, inhibitor",,,0.0055 µM
CN(CCCCNC(=O)c1cc2ccccc2[nH]1)[C@@H]1Cc2cccc3[nH]c(=O)n(c23)C1,DRD1,"ligand displacement, radioligand",,,> 9.2 µM
CCCCCCCCCCCCNC(=S)NCCCC[C@H](NC(C)=O)C(=O)N[C@@H](C)C(=O)N[C@@H](CCCNC(=N)N)C(N)=O,SIRT3,"enzyme activity, inhibitor",,,2.2 µM
CCOC(F)(F)c1nnc2cnc(-c3cnc(OCC(F)(F)F)c(F)c3)cn12,"Sodium channel protein type 8 subunit alpha (Scn8a, Mus musculus, UniProt Q9WTU3)","ion current, inhibitor, patch clamp",,,0.145 µM
Cc1cc(Nc2cc(CN3CCOCC3)c3nc(C)c(Cc4ccc(Cl)cc4F)n3n2)n[nH]1,"Mitogen-activated protein kinase kinase kinase 9 (MAP3K9, Homo sapiens, UniProt P80192)","enzyme activity, inhibitor, TR-FRET",,,0.299 µM
CCc1cc(/C(C)=N/OCc2ccc(C3CCCCC3)c(C(F)(F)F)c2)ccc1CN1CC(C(=O)O)C1,CYP2B6,"enzyme activity, inhibitor","human, liver microsomes",20 min,> 0.6 µM
CN1CCN(c2ccc(Nc3ncc4cc(C#N)c(=O)n(C5CCCC5)c4n3)cc2)CC1,RPS6KA3,"enzyme activity, inhibitor",,,0.38 µM
CSc1ccc(/C=C2/C(C)=C(CC(=O)O)c3cc(F)ccc32)cc1,"cGMP-inhibited 3',5'-cyclic phosphodiesterase 3B (PDE3B, Homo sapiens, UniProt Q13370)","enzyme activity, inhibitor",,,> 100 µM
Cc1c(Br)cc(NC(=O)NS(=O)(=O)O)cc1Br,"Tyrosine-protein phosphatase non-receptor type 9 (PTPN9, Homo sapiens, UniProt P43378)","enzyme activity, inhibitor, absorbance",,,> 10 µM
